Measurements reported in ChEMBL document CHEMBL3596157, “Heteroaromatic analogs of the resveratrol analog DMU-212 as potent anti-cancer agents” (2015).

Columns and labels:
Assay type in all cases: functional
[1] = Growth inhibition of human BT549 cells after 48 hrs by SRB assay; conditions: BT-549, 48 h
Outline: (§1)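 NCI-60 panel screen. Cells exposed for 48 h to five concentrations (10−4, 10−5, 10−6, 10−7 and 10−8 M). Sulforhodamine B optical density is read just before compound addition (time zero) and after 48 h, for both treated and vehicle-control wells. Percent growth is calculated against control. GI50 is the concentration giving a 50% reduction in net cell growth relative to cell numbers on day 0.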

[2] = tested on: NCI-H522; assay: Growth inhibition of human NCI-H522 cells after 48 hrs by SRB assay; conditions: NCI-H522, 48 h; outline: as §1
[3] = tested on: ACHN; assay: Growth inhibition of human ACHN cells after 48 hrs by SRB assay; outline: as §1
[4] = tested on: SK-MEL-28; assay: Growth inhibition of human SK-MEL-28 cells after 48 hrs by SRB assay; conditions: SK-MEL-28, 48 h; outline: as §1
[5] = tested on: KM12; assay: Growth inhibition of human KM12 cells after 48 hrs by SRB assay; conditions: KM12, 48 h; outline: as §1
[6] = tested on: SW-620; assay: Growth inhibition of human SW620 cells after 48 hrs by SRB assay; conditions: SW-620, 48 h
Outline: (§2)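 NCI-60 panel cells; preliminary single-dose screen at 10−5 M, then five-dose testing at 10−4 to 10−8 M (tenfold steps) with 48 h exposure. SRB-stained optical density read before compound addition (time zero), after 48 h with compound, and with vehicle control. Percent growth is calculated against control. GI50 is the concentration giving 50% reduction in net growth relative to day-0 cell number.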

[7] = Growth inhibition of human HOP92 cells after 48 hrs by SRB assay; conditions: HOP-92, 48 h; outline: as §1
[8] = tested on: OVCAR-4; assay: Growth inhibition of human OVCAR4 cells after 48 hrs by SRB assay; conditions: OVCAR-4, 48 h; outline: as §1
[9] = Growth inhibition of human RXF393 cells after 48 hrs by SRB assay; conditions: RXF 393, 48 h; outline: as §1
[10] = tested on: PC-3; assay: Growth inhibition of human PC3 cells after 48 hrs by SRB assay; conditions: PC-3, 48 h; outline: as §1
[11] = Growth inhibition of human HCC2998 cells after 48 hrs by SRB assay; conditions: HCC 2998, 48 h; outline: as §1
[12] = tested on: Malme-3M; assay: Growth inhibition of human MALME-3M cells after 48 hrs by SRB assay; outline: as §1
[13] = tested on: SK-MEL-5; assay: Growth inhibition of human SK-MEL-5 cells after 48 hrs by SRB assay; conditions: SK-MEL-5, 48 h; outline: as §1
[14] = tested on: CAKI-1; assay: Growth inhibition of human Caki1 cells after 48 hrs by SRB assay; conditions: CAKI-1, 48 h; outline: as §1
[15] = tested on: MDA-MB-468; assay: Growth inhibition of human MDA-MB-468 cells after 48 hrs by SRB assay; conditions: MDA-MB-468, 48 h; outline: as §1
[16] = tested on: CCRF-CEM; assay: Growth inhibition of human CCRF-CEM cells after 48 hrs by SRB assay; outline: as §1
[17] = tested on: U-251; assay: Growth inhibition of human U251 cells after 48 hrs by SRB assay; conditions: U-251, 48 h; outline: as §2
[18] = tested on: IGROV-1; assay: Growth inhibition of human IGROV1 cells after 48 hrs by SRB assay; conditions: IGROV-1, 48 h; outline: as §1
[19] = tested on: DU-145; assay: Growth inhibition of human DU145 cells after 48 hrs by SRB assay; conditions: DU-145, 48 h; outline: as §1
[20] = Growth inhibition of human MOLT4 cells after 48 hrs by SRB assay; conditions: MOLT-4, 48 h; outline: as §1
[21] = Growth inhibition of human LOXIMVI cells after 48 hrs by SRB assay; conditions: LOX IMVI; outline: as §1
[22] = Growth inhibition of human Hs578T cells after 48 hrs by SRB assay; conditions: Hs-578T; outline: as §1
[23] = tested on: SK-MEL-2; assay: Growth inhibition of human SK-MEL-2 cells after 48 hrs by SRB assay; conditions: SK-MEL-2, 48 h; outline: as §1
[24] = tested on: UO-31; assay: Growth inhibition of human UO31 cells after 48 hrs by SRB assay; conditions: UO-31, 48 h; outline: as §2
[25] = tested on: HCT-15; assay: Growth inhibition of human HCT15 cells after 48 hrs by SRB assay; conditions: HCT-15, 48 h; outline: as §1
[26] = tested on: MDA-MB-435; assay: Growth inhibition of human MDA-MB-435 cells after 48 hrs by SRB assay; conditions: MDA-MB-435, 48 h; outline: as §1
[27] = tested on: HCT-116; assay: Growth inhibition of human HCT116 cells after 48 hrs by SRB assay; conditions: HCT-116, 48 h; outline: as §1
[28] = tested on: MDA-MB-231; assay: Growth inhibition of human MDA-MB-231/ATCC cells after 48 hrs by SRB assay; conditions: MDA-MB-231, 48 h; outline: as §1
[29] = tested on: SF-268; assay: Growth inhibition of human SF268 cells after 48 hrs by SRB assay; conditions: SF-268, 48 h; outline: as §1

Question: What does the source list for `COc1cc(/C=C/c2cc3ccccc3o2)cc(OC)c1OC`?
Answer: GI50 [1]: 1090 nM; GI50 [2]: 436 nM; GI50 [3]: 863 nM; GI50 [4]: 837 nM; GI50 [5]: 508 nM; GI50 [6]: 444 nM; GI50 [7]: 170 nM; GI50 [8]: 1150 nM; GI50 [9]: 329 nM; GI50 [10]: 524 nM; GI50 [11]: 334 nM; GI50 [12]: 413 nM; GI50 [13]: 345 nM; GI50 [14]: 580 nM; GI50 [15]: 662 nM; GI50 [16]: 425 nM; GI50 [17]: 668 nM; GI50 [18]: 807 nM; GI50 [19]: 1860 nM; GI50 [20]: 852 nM; GI50 [21]: 895 nM; GI50 [22]: 499 nM; GI50 [23]: 767 nM; GI50 [24]: 1150 nM; GI50 [25]: 402 nM; GI50 [26]: 78 nM; GI50 [27]: 522 nM; GI50 [28]: 1170 nM; GI50 [29]: 861 nM
